Laboratory results: ChEMBL document CHEMBL2417496, “Novel selective inhibitors of aminopeptidases that generate antigenic peptides” (Bioorg Med Chem Lett, 2013)
The source made the active and inactive calls. The calls are words filed in the database; no cut-off is given here.

Legend:
[1] = molecular target: T1, Endoplasmic reticulum aminopeptidase 2 (Homo sapiens, UniProt Q6P179); assay: Inhibition of recombinant ERAP2 (unknown origin) expressed in baculovirus-infected Hi5 insect cells assessed as L-Arginyl-7-amido-4-methyl coumarin hydrolysis to 7-amido-4-methyl coumarin at 50 to 100 uM after 5 to 10 mins by fluorescence assay relative to control
Summary of the method: (§1)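 ERAP2 was made as a recombinant protein in baculovirus-infected Hi5 insect cells and purified by affinity chromatography. Activity was monitored fluorogenically as the rate of R-AMC hydrolysis. Inhibitor was titrated, and inhibition was also examined at 50 μM and across 50–100 μM.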

[2] = molecular target: Endoplasmic reticulum aminopeptidase 1 (Homo sapiens) (UniProt Q9NZ08); assay: Inhibition of recombinant ERAP1 (unknown origin) expressed in baculovirus-infected Hi5 insect cells assessed as L-Leucine-7-amido-4-methyl coumarin hydrolysis to 7-amido-4-methyl coumarin at 50 uM after 5 to 10 mins by fluorescence assay
Summary of the method: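 ERAP1 was made as a recombinant protein in Hi5 insect cells infected with recombinant baculovirus and affinity-purified to homogeneity. Activity was followed as the kinetics of hydrolysis of the fluorogenic substrate L-AMC. Inhibitor was titrated at increasing amounts, and single-point inhibition was checked at 50 μM.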

[3] = molecular target: T1, Endoplasmic reticulum aminopeptidase 2; assay: Inhibition of recombinant ERAP2 (unknown origin) expressed in baculovirus-infected Hi5 insect cells assessed as L-Arginyl-7-amido-4-methyl coumarin hydrolysis to 7-amido-4-methyl coumarin after 5 to 10 mins by fluorescence assay
[4] = molecular target: T1, Endoplasmic reticulum aminopeptidase 2; assay: Inhibition of recombinant ERAP2 (unknown origin) expressed in baculovirus-infected Hi5 insect cells assessed as L-Arginyl-7-amido-4-methyl coumarin hydrolysis to 7-amido-4-methyl coumarin at 50 uM after 5 to 10 mins by fluorescence assay; summary of the method: as §1
[5] = molecular target: T2, Leucyl-cystinyl aminopeptidase (Homo sapiens, UniProt Q9UIQ6); assay: Inhibition of human recombinant IRAP expressed in HeLa cells assessed as L-Leucine-7-amido-4-methyl coumarin hydrolysis to 7-amido-4-methyl coumarin at 50 to 100 uM after 5 to 10 mins by fluorescence assay relative to control; format: cell-based
[6] = molecular target: T2, Leucyl-cystinyl aminopeptidase; assay: Inhibition of human recombinant IRAP expressed in HeLa cells assessed as L-Leucine-7-amido-4-methyl coumarin hydrolysis to 7-amido-4-methyl coumarin after 5 to 10 mins by fluorescence assay; format: cell-based

T2 sequence (Q9UIQ6 whole entry): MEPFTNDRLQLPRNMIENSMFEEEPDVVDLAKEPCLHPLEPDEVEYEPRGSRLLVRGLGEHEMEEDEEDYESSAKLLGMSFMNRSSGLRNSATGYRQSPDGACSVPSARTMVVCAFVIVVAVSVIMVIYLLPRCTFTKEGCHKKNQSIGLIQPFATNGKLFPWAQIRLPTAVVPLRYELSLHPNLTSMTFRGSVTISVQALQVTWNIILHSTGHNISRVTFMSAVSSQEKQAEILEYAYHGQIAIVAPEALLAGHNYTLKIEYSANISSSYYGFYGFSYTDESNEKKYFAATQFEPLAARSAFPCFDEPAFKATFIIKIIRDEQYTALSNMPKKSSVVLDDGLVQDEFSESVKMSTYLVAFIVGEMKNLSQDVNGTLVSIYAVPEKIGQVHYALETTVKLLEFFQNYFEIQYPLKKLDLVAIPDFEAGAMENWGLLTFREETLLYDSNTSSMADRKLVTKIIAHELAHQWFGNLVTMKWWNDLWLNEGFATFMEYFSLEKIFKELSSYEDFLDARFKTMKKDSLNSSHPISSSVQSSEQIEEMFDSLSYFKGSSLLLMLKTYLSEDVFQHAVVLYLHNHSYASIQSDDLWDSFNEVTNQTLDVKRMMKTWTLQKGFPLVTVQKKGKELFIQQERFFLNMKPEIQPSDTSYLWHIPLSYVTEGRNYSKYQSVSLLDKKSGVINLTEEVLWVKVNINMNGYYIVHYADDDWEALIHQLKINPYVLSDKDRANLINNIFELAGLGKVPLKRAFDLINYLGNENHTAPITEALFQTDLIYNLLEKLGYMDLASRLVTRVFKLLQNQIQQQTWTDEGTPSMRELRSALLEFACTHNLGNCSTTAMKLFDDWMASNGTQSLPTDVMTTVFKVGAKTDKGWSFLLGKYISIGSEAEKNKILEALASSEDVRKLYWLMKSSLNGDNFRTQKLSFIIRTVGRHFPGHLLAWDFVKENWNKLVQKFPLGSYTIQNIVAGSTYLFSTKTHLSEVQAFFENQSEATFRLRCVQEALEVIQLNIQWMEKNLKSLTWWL
T1 sequence (Q6P179 whole entry): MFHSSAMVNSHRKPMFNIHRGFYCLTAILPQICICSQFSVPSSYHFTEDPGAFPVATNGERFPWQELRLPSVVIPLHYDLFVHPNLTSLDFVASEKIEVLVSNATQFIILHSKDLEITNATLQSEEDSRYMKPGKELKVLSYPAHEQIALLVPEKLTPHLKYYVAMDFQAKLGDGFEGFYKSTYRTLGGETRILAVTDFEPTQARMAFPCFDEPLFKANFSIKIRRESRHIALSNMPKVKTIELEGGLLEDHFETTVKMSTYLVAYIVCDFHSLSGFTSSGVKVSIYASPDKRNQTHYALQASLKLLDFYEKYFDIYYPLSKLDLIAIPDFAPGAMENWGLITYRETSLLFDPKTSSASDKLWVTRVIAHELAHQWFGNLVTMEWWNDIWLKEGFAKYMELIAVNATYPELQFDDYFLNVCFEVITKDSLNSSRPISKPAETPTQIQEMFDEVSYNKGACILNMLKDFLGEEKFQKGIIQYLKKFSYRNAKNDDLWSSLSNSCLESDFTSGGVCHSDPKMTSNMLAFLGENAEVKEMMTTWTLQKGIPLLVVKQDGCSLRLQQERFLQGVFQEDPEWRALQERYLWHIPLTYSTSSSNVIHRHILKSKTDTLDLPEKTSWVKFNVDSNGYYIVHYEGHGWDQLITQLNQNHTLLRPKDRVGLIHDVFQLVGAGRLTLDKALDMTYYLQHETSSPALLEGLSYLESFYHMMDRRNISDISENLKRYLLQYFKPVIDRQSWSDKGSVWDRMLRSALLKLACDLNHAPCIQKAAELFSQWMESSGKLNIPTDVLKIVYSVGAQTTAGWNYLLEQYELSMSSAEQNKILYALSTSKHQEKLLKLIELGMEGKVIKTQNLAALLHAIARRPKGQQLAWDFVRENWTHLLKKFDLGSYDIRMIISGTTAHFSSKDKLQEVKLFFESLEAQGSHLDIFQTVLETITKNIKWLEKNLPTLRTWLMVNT
Chain of Endoplasmic reticulum aminopeptidase 1 (Homo sapiens) (Q9NZ08 whole entry): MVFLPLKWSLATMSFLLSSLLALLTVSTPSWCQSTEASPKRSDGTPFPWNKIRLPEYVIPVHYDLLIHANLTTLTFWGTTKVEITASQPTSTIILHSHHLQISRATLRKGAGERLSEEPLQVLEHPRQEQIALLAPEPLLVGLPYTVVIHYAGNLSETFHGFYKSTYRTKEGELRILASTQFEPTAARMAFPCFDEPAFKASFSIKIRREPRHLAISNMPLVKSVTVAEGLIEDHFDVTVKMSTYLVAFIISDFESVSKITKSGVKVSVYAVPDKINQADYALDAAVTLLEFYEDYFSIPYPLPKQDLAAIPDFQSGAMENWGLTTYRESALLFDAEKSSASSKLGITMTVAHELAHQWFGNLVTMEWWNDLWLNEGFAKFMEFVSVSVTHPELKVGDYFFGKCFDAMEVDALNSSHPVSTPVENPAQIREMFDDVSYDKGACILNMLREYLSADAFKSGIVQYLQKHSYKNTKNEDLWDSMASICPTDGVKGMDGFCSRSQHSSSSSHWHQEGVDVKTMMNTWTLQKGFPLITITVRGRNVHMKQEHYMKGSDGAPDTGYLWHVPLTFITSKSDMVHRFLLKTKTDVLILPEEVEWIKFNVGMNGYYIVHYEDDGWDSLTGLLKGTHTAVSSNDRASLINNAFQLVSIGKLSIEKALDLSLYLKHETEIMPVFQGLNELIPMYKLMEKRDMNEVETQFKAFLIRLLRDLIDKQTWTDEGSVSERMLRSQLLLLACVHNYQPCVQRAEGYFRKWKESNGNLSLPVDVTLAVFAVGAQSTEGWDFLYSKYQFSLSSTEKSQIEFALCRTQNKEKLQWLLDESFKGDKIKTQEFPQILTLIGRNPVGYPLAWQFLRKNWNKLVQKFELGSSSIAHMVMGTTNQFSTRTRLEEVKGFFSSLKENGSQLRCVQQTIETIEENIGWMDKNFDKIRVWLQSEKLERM

SMILES | inhibition [1] [%] | inhibition [2] | IC50 [3] [µM] | inhibition [4] | inhibition [5] [%] | IC50 [6] [µM]
COC(=O)c1ccc(N)c(NC(=O)[C@@H](N)CCc2ccccc2)c1 | < 20 | inactive | > 100 | – | – | –
COC(=O)[C@H](CCCNC(=N)N)NC(=O)c1ccc(N)c(NC(=O)[C@@H](N)CCc2ccccc2)c1 | – | inactive | – | inactive | – | –
Nc1ccc(C(=O)O)cc1NC(=O)[C@@H](N)CCc1ccccc1 | < 20 | inactive | > 100 | – | < 20 | > 100
COC(=O)[C@H](Cc1ccc(O)cc1)NC(=O)c1ccc(N)c(NC(=O)[C@@H](N)CCc2ccccc2)c1 | < 20 | – | > 100 | – | – | –
Nc1ccc(C(=O)N[C@@H](Cc2c[nH]c3ccccc23)C(=O)OCc2ccccc2)cc1NC(=O)[C@@H](N)CCc1ccccc1 | – | inactive | – | – | – | –

Other lines, results leading:

inhibition [1] [%] | inhibition [2] | IC50 [3] [µM] | inhibition [4] | inhibition [5] [%] | IC50 [6] [µM] | SMILES
– | inactive | – | inactive | < 20 | > 100 | CC(C)[C@H](NC(=O)c1ccc(N)c(NC(=O)[C@@H](N)CCc2ccccc2)c1)C(=O)O
– | inactive | – | inactive | – | – | COC(=O)[C@@H](NC(=O)c1ccc(N)c(NC(=O)[C@@H](N)CCc2ccccc2)c1)[C@@H](C)O
– | inactive | – | inactive | – | – | COC(=O)[C@H](C)NC(=O)c1ccc(N)c(NC(=O)[C@@H](N)CCc2ccccc2)c1
